An excerpt weighted towards active compounds, which were near 2.8% of everything screened.
NPY-Y2 antag – blocks the human neuropeptide Y Y2 receptor; P49146; NPY-Y2 expressing cells, antagonist mode; inhibition, % at 2.7 µM; 140,000 compounds, 0.99% hits; AID 793; in the data active = inhibition above about 17%;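 note: 0% = vehicle with agonist challenge and 100% = reference antagonist with challenge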
Rad51 HR inh – blocks human Rad51 in homologous recombination. hRad51 DNA strand exchange, fluorescence dequenching. inhibition, % at 10 µM. 200,000 compounds, 0.085% hits;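 active = inhibition above 40% at the single screening dose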;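 note: 0% = DMSO control wells and 100% = blanks with heterologous ssDNA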
Target sequence (Q06609 whole entry, looked up): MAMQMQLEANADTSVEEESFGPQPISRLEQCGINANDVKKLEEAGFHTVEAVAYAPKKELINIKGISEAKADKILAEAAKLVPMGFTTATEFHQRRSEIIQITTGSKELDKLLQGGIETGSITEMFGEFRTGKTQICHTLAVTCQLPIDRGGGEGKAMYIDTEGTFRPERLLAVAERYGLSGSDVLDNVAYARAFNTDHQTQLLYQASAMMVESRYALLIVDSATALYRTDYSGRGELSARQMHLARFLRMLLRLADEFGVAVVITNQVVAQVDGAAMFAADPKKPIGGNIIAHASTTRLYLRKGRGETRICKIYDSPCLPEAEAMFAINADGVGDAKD
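Test system: preformed human Rad51 ssDNA filaments; also added: Donor/quencher-labelled 47-bp dsDNA substrate; doses: 10 µM final, single point; times: 37 °C 15-min filament assembly, 30-min compound preincubation, 15-min exchange; detection: FRET fluorescence dequenching, excitation 485 nm, emission 520 nm; read-out basis: Fluorescence-based percent inhibition, control- and blank-normalised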
NPY1 pot ag – potentiators or agonists of human neuropeptide Y receptor Y1 | NPY-Y1 expressing cells, potentiator/agonist activation | 220,000 compounds, 0.37% hits | P25929 | activation, % at 3.6 µM | AID 1304; in the data active = activation above about 33%, passing the limit was not always enough;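 note: cells stimulated with NPY at EC10 then isoproterenol at EC100; 0% = low agonist plus stimulus and 100% = saturating agonist plus stimulus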
NPY-Y1 antag – antagonists of human neuropeptide Y receptor Y1 | inhibition, % at 3.6 µM | AID 1040 | HEK293-CNG Y1 cells, membrane potential fluorescence; NPY at EC95, then isoproterenol | 200,000 compounds, 1% hits;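 active = inhibition above the campaign mean inhibition of all tested compounds plus 3 SD, cut at about 20% in these data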;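 note: 0% = DMSO wells given NPY plus isoproterenol and 100% = isoproterenol alone without NPY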
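Assay system: HEK293 cells with Y1 receptor plus CNG channel | Probe or stimulus: NPY (25 nM), isoproterenol (1 µM), Ro 20-1724 (25 µM) | Timing: Compound incubation 1 h at room temperature, readout 45 min post-stimulation | Measured by: Membrane-potential fluorescent dye readout | Benchmarks: High control isoproterenol alone, low control NPY with isoproterenol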
NPY-Y2 PAM-ag – potentiates or activates human NPY-Y2 receptor; cells expressing NPY-Y2, potentiator/agonist read-out; activation, % at 3.6 µM; 220,000 compounds, 0.45% hits; AID 1359; in the data active = activation above about 27%;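 note: cells stimulated with NPY near EC25 plus isoproterenol at EC100; 0% = vehicle plus submaximal agonist and 100% = vehicle plus saturating agonist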
Measles CPE – protection of cells from measles virus; Measles virus-infected cells, CPE protection, absorbance; protection (pct of control), % at 4 µM; 140,000 compounds, 1.5% hits; AID 841; in the data active = protection mostly above about 24%, no sharp cut-off; inactive = mostly below about 26%
An asterisk follows results filed as active; / = no result given; ! = not confirmed by another sample.

SMILES	NPY-Y2 antag	Rad51 HR inh	NPY1 pot ag	NPY-Y1 antag	NPY-Y2 PAM-ag	Measles CPE
CC(C)c1[nH]nc2c1C(c1cccnc1)C(C#N)=C(N)O2 (centres undefined)	1	2	-5	1	-6	44*
CCCn1nnc(NC(=O)C(C)Oc2ccc(Cl)cc2Cl)n1 (centres undefined)	1	1	9	4	-26	47*
O=C(O)/C=C/c1cn(Cc2ccccc2)nc1-c1cccnc1	/	45*	-30	/	-31	/
Cc1ccc(NC(=O)CCCSc2ccccc2)cc1S(=O)(=O)N1CCOCC1	/	-34	20	0	12	/
c1ccc(CSc2nnc3c4ccccc4c4ccccc4c3n2)cc1	/	8	15	/	-10	/
COC(=O)c1ccc(Cn2cnc3c(cnn3-c3ccc(F)cc3)c2=O)o1	8	-1	-32	7	-31	12
C/C(=N\N=C(N)N)c1ccc(Cl)cc1Cl	/	10	-9	-2	-4	/
Cc1cccc(NC(=O)c2cc3cc([N+](=O)[O-])ccc3s2)n1	/	0	-7	1	12	/
O=C(NC1CCN(C(=O)N2c3ccccc3Sc3ccccc32)CC1)c1ccccc1F	6	5	17	-4	9	41*
COc1ccc(C2C(C#N)=C(N)Oc3c2c(-c2ccccc2)nn3-c2ccccc2)c(OC)c1OC (centres undefined)	-1	16	1	-1	22	18
Cc1cc(C(=O)CCl)c(C)n1CCc1ccc(Cl)cc1	/	/	63*	-4	91*	/
Cn1c(=O)c2c(nc(CN3CCN(c4ccccc4)CC3)n2CCc2ccccc2)n(C)c1=O	0	/	-21	5	-15	/
CC(=O)Nc1ccc(S(=O)(=O)N(C)c2ccc(O)cc2)cc1	1	6	-5	-9	-10	44*
O=C(NC1CCCC1)C(c1ccsc1)N(Cc1ccccc1)C(=O)Cc1cccs1 (centres undefined)	33*	/	-34	60*	-21	63*
CC(=O)c1ccc(NC(=O)/C(=C\c2cccs2)NC(=O)c2ccco2)cc1	/	4	-4	-1	-8	/
CN(C)CCNC(=O)c1ccc2c(c1)N(Cc1ccc(F)cc1)CCS2	5	-2	75*	-8	65*	3
COc1ccccc1CNCC(O)(c1ccc(Cl)cc1)c1ccc(Cl)cc1	21*	5	-37	21*	-5	18
COc1ccc(C(=O)N2CCN(c3c(C)cccc3C)CC2)cc1OC	3	-6	13	3	2	17
Clc1ccc2[nH]c3c(NCCCN4CCOCC4)ncnc3c2c1	3	6	8	6	7	44*
CCNS(=O)(=O)c1ccc(NC(=O)c2ccc(Cn3cc([N+](=O)[O-])cn3)o2)cc1	/	/	-11	-1	-2	/
CCCCC(c1nnnn1C1CCCC1)N1CCN(C2CCCCC2)CC1 (centres undefined)	26*	-3	-31	37*	-14	8
CCOC(=O)c1c(NC(=O)C2C3C=CC(C3)C2C(=O)O)sc2c1CCC(CC)C2 (centres undefined)	4	3	18	0	2	29
Cc1cc(OCC(=O)OCC(=O)Nc2cc(C(F)(F)F)ccc2N2CCOCC2)ccc1Cl	6	1	0	6	12	10
COCCCNC(=O)c1c(N)n(/N=C/c2cccs2)c2nc3ccccc3nc12	19*	-1	-2	7	6	3
C=CCn1c(SCc2cc(C(C)=O)ccc2OCC)nc2ccccc2c1=O	25*	1	-41	27*	-13	0
SMILES	NPY-Y2 antag	Rad51 HR inh	NPY1 pot ag	NPY-Y1 antag	NPY-Y2 PAM-ag	Measles CPE
O=C(c1ccc(F)cc1)N1CCN(c2cc(=O)[nH]nc2-c2ccccc2)CC1	0	-9	-3	-3	-2	39*
O=C(N/N=C\c1ccc(F)cc1)c1cc(OCC(F)(F)F)ccc1OCC(F)(F)F	2	-1	-18	5	-20	37*
C=CCOC(=O)c1cn(CC)c2nc(C)ccc2c1=O	/	-6	-5	-1	6	/
COCCCn1c(-c2ccco2)nc2ccccc2c1=O	4	-3	-9	-3	0	29*
O/N=C/c1ccc(OCc2ccccc2)c(Br)c1	4	-8	-3	2	-1	42*
CCOC(=O)Cc1csc(NC(=O)CC)n1	2	-4	-7	-1	6	7
c1ccc(CN2CCC(Nc3nc(-c4cccs4)nc4ccccc34)CC2)cc1	/	5	4	21*	29	/
COc1ccccc1N1CCN(CC(O)COc2cccc3ccccc23)CC1 (centres undefined)	6	-5	88*	-7	66*!	10
COc1cc2c(cc1NC(=O)c1cccc(S(=O)(=O)N(C)C)c1)oc1ccccc12	7	0	-43	7	-1	2
COc1cc(NC(=O)C2CCCCC2)c(OC)cc1NC(=O)CN1CCCCC1	-4	10	3	6	8	47*
Cc1cc2c(OCC(O)CNC(C)(C)C)cccc2[nH]1 (centres undefined)	3	/	111*	-19	105*	21
CC(O)CNCCOc1ccccc1OCc1ccccc1 (centres undefined)	/	-5	-16	9	-2	/
CCCCOc1ccc(C(=O)NC)cc1	0	0	5	2	12	25
COc1ccc(/C=N/NC(=O)c2ccccc2NC(=O)c2ccco2)c(OC)c1	/	/	3	/	1	/
Cc1ccnc(N2CCC(C(=O)NNC(=O)COc3cccc4ccccc34)CC2)n1	6	2	-1	12	12	5
Cc1csc2nc(CSc3nc4ccccc4o3)c(Br)n12	11	-2	-17	23*	-20	1
O=C1c2ccccc2C(=O)c2c(NCCCN(CCO)CCO)cccc21	/	38	53*	-13	39*	/
CCC(=O)Nc1nc(=S)ss1	-1	62*	-9	-2	-5	9
CC(C)CC(=O)Nc1c2c(nn1-c1ccc(F)cc1)CSC2	3	/	93*	-4	100*	10
CCCOc1ccc(N2CC(C(=O)Nc3ccccc3C(=O)NCc3ccco3)CC2=O)cc1 (centres undefined)	4	-47	-27	-7	-4	6
COCc1cc(C)nc2sc(C(=O)NN)c(-n3cccc3)c12	/	6	-5	1	-20	/
